Three molecules from ChEMBL document CHEMBL5370667, “ent-Clavilactone J and Its Quinone Derivative, Meroterpenoids from the Fungus Resupinatus sp” (J Nat Prod, 2023) can be followed below.

The subject of one data set is Rhodotorula glutinis. Briefly: Antifungal activity against Rhodotorula glutinis DSM 10134 assessed as growth inhibition. It is filed as functional.
A further data set concerns SK-OV-3. Put plainly: Antiproliferative activity against human SK-OV-3 cells assessed as cell growth inhibition. Format: functional, cell-based. An outline of the steps:
(§1)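 IC50 (μM) determined against mammalian cell lines from the DSMZ ACC collection (SK-OV-3 without an ACC number), with epothilone B run in parallel as reference.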

The next data set concerns Bacillus subtilis. Briefly: Antibacterial activity against Bacillus subtilis DSM 10 assessed as bacterial growth inhibition. Format: functional. The gist of the method:
(§2)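 Growth inhibition read as minimum inhibitory concentration (μg/mL) against strains from DSMZ. A positive-control antibiotic was run alongside.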

The subject of data set [1] is Mycolicibacterium smegmatis. Put plainly: Antibacterial activity against Mycolicibacterium smegmatis ATCC 700084 assessed as bacterial growth inhibition. Format: functional.
Another data set has as its system Staphylococcus aureus. Put plainly: Antibacterial activity against Staphylococcus aureus DSM 346 assessed as bacterial growth inhibition. It is filed as functional. An outline of the steps: as §2
For another data set, the system named is Acinetobacter baumannii. Briefly: Antibacterial activity against Acinetobacter baumannii DSM 30008 assessed as bacterial growth inhibition. Format: functional.
Data set [2] deals with Chromobacterium violaceum. Put plainly: Antibacterial activity against Chromobacterium violaceum DSM 30191 assessed as bacterial growth inhibition. It is filed as functional.
The next data set concerns Escherichia coli. Put plainly: Antibacterial activity against Escherichia coli DSM 1116 assessed as bacterial growth inhibition. Format: functional.
Another data set relates to Pseudomonas aeruginosa. Put plainly: Antibacterial activity against Pseudomonas aeruginosa DSM 19882 assessed as bacterial growth inhibition. It is filed as functional.
The next data set has as its system Mucor hiemalis. Put plainly: Antifungal activity against Mucor hiemalis DSM 2656 assessed as growth inhibition. Format: functional.
The subject of another data set is Candida albicans. Briefly: Antifungal activity against Candida albicans DSM 1665 assessed as growth inhibition. Format: functional.
The subject of the next data set is A549. Briefly: Antiproliferative activity against human A549 cells assessed as cell growth inhibition. Format: functional, cell-based. An outline of the steps: as §1
The subject of data set [3] is Schizosaccharomyces pombe. Put plainly: Antifungal activity against Schizosaccharomyces pombe DSM 70572 assessed as growth inhibition. Format: functional.
The next data set concerns Wickerhamomyces anomalus. Briefly: Antifungal activity against Wickerhamomyces anomalus DSM 6766 assessed as growth inhibition. It is filed as functional.
Data set [4] can be described thus: Antiproliferative activity against mouse L929 cells assessed as cell growth inhibition. Format: toxicity, cell-based. The gist of the method: as §1
In the next data set the test system is KB 3-1. Briefly: Antiproliferative activity against human KB-3-1 cells assessed as cell growth inhibition. Format: functional, cell-based. The gist of the method: as §1
The test system of another data set is A-431. Put plainly: Antiproliferative activity against human A-431 cells assessed as cell growth inhibition. Format: functional, cell-based. An outline of the steps: as §1
For a further data set, the system named is MCF7. Briefly: Antiproliferative activity against human MCF7 cells assessed as cell growth inhibition. Format: functional, cell-based. An outline of the steps: as §1
The next data set relates to PC-3. Put plainly: Antiproliferative activity against human PC-3 cells assessed as cell growth inhibition. Format: functional, cell-based. The gist of the method: as §1

The structures appear in SMILES notation. In brackets after ≈: the same amount, converted by molar mass. Activity calls are given as the source filed them. The calls are words filed in the database; no cut-off is given here.

For orientation: IC50 means the concentration that gives 50% inhibition. Usually MIC stands for the lowest concentration that inhibits growth of the organism. For `C[C@@]12CC3=C(C(=O)C=CC3=O)[C@@H]3OC(=O)[C@@]4(CC[C@@H]1O2)O[C@@H]34`, the inhibition result (in the data set on Rhodotorula glutinis; in [1]; with Acinetobacter baumannii; in data set [2]; in the data set with Escherichia coli; in the data set on Pseudomonas aeruginosa) was “inactive” each time. For the same molecule, the inhibition entry (with Mucor hiemalis; in the data set on Candida albicans; in data set [3]; with Wickerhamomyces anomalus) was “inactive” in each case. Further, the IC50 in the data set with SK-OV-3 turned out to be 30 µM; with A549, 57 µM; in data set [4] it was 6000 nM; in the data set with KB 3-1, 22 µM; in the data set with A-431 it was 6.5 µM; with MCF7 it was 4200 nM. Moreover, in the data set on PC-3, the IC50 came out at 19 µM. Besides, the MIC in the data set on Bacillus subtilis and in the data set with Staphylococcus aureus was 67 µg/mL (≈ 222 µM) throughout.

Consider `C[C@@]12Cc3c(O)ccc(O)c3[C@@H]3OC(=O)[C@@]4(CC[C@@H]1O2)O[C@@H]34`, for which the inhibition entry (in the data set on Rhodotorula glutinis; in data set [1]; in the data set with Acinetobacter baumannii; in [2]; in the data set with Escherichia coli; in the data set on Pseudomonas aeruginosa) was “inactive” in each case. In addition, the inhibition result (in the data set with Mucor hiemalis; in the data set with Candida albicans; in data set [3]; in the data set on Wickerhamomyces anomalus) was “inactive” in each case. For the same molecule, the IC50 was determined as 47 µM in the data set with SK-OV-3; 19 µM in the data set on A549; 2100 nM in data set [4]; 6.7 µM in the data set on KB 3-1; 3.5 µM in the data set on A-431; 1900 nM in the data set with MCF7. In addition, the IC50 in the data set on PC-3 was 18 µM. In the data set on Bacillus subtilis, the MIC turned out to be 17 µg/mL (≈ 55.9 µM).

`C/C(=C\c1csc(C)n1)[C@@H]1C[C@@H]2O[C@]2(C)CCC[C@H](C)[C@H](O)[C@@H](C)C(=O)C(C)(C)[C@@H](O)CC(=O)O1` [PATUPILONE]: the MIC with Rhodotorula glutinis worked out at 2.1 µg/mL (≈ 4.14 µM); in the data set on Bacillus subtilis it was 8.3 µg/mL (≈ 16.3 µM); in data set [1], 1.7 µg/mL (≈ 3.35 µM); in the data set with Staphylococcus aureus, 0.21 µg/mL (≈ 0.414 µM); in the data set with Acinetobacter baumannii it was 0.26 µg/mL (≈ 0.512 µM); in data set [2], 0.42 µg/mL (≈ 0.827 µM). For the same molecule, the MIC with Escherichia coli turned out to be 1.7 µg/mL (≈ 3.35 µM); in the data set on Pseudomonas aeruginosa, 0.21 µg/mL (≈ 0.414 µM); in the data set on Mucor hiemalis it was 4.2 µg/mL (≈ 8.27 µM); with Candida albicans, 8.3 µg/mL (≈ 16.3 µM); in [3], 4.2 µg/mL (≈ 8.27 µM); in the data set on Wickerhamomyces anomalus (Hansenula anomala) it was 8.3 µg/mL (≈ 16.3 µM). Further, the IC50 was found to be 0.00018 µM in the data set with SK-OV-3; 5.3e-05 µM with A549; 0.43 nM in data set [4]; 3.4e-05 µM in the data set on KB 3-1; 5.1e-05 µM in the data set on A-431; 0.03 nM in the data set on MCF7. Moreover, in the data set on PC-3, the IC50 was 0.00028 µM.
